The source made the active and inactive calls. No cut-off for these calls is given here.
Legend:
[1] = test system: A549; test: Antiproliferative activity against human A549 cells after 48 hrs by MTT assay; type: functional; conditions: A549, 48 h
[2] = test system: HepG2; test: Antiproliferative activity against human HepG2 cells after 48 hrs by MTT assay; type: functional; conditions: HepG2, 48 h
[3] = test system: HCT-116; test: Antiproliferative activity against human HCT116 cells after 48 hrs by MTT assay; type: functional; conditions: HCT-116, 48 h
[4] = test system: PC-3; test: Antiproliferative activity against human PC3 cells after 48 hrs by MTT assay; type: functional; conditions: PC-3, 48 h
[5] = Inhibition of HDAC
[6] = test system: U-937; test: Cell cycle arrest in human U937 cells assessed as accumulation at S phase at 5 uM after 30 hrs by FACS; type: functional, cell-based
[7] = test system: U-937; test: Induction of granulocytic differentiation in human U937 cells assessed as CD11c positive PI negative cells at 5 uM after 30 hrs by FACS; type: functional, cell-based
Outline: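 U937 human leukemia cells treated 30 h at 5 µM; differentiation scored by FACS as the percentage of CD11c-positive, PI-negative cells; values are the mean of four independent replicates.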

[8] = test system: U-937; test: Induction of apoptosis in human U937 cells at 5 uM after 30 hrs by propidium iodide and annexin V staining; type: functional, cell-based
[9] = test system: U-937; test: Cell cycle arrest in human U937 cells assessed as accumulation at G1 phase at 5 uM after 30 hrs by FACS; type: functional, cell-based
[10] = target: Histone deacetylase (Homo sapiens) (UniProt Q13547+O15379+Q9UBN7+Q92769+Q9UQL6+Q8WUI4+Q9BY41+Q96DB2+P56524+Q9UKV0+Q969S8); test: Inhibition of HDAC in human U937 cells assessed as histone H3 acetylation at 5 uM after 24 hrs by Western blot; type: cell-based; conditions: U-937
Outline: (§1)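 Human leukemia U937 cells exposed to 5 µM for 24 h. Acetyl-histone H3 was read by Western blot as a class I HDAC marker, and acetyl-α-tubulin as an HDAC6 marker.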

[11] = target: T1, Protein deacetylase HDAC6 (Homo sapiens) (UniProt Q9UBN7); test: Inhibition of HDAC6 in human U937 cells assessed as alpha-tubulin acetylation at 5 uM after 24 hrs by Western blot; type: cell-based; conditions: U-937; outline: as §1
T1 sequence (whole entry): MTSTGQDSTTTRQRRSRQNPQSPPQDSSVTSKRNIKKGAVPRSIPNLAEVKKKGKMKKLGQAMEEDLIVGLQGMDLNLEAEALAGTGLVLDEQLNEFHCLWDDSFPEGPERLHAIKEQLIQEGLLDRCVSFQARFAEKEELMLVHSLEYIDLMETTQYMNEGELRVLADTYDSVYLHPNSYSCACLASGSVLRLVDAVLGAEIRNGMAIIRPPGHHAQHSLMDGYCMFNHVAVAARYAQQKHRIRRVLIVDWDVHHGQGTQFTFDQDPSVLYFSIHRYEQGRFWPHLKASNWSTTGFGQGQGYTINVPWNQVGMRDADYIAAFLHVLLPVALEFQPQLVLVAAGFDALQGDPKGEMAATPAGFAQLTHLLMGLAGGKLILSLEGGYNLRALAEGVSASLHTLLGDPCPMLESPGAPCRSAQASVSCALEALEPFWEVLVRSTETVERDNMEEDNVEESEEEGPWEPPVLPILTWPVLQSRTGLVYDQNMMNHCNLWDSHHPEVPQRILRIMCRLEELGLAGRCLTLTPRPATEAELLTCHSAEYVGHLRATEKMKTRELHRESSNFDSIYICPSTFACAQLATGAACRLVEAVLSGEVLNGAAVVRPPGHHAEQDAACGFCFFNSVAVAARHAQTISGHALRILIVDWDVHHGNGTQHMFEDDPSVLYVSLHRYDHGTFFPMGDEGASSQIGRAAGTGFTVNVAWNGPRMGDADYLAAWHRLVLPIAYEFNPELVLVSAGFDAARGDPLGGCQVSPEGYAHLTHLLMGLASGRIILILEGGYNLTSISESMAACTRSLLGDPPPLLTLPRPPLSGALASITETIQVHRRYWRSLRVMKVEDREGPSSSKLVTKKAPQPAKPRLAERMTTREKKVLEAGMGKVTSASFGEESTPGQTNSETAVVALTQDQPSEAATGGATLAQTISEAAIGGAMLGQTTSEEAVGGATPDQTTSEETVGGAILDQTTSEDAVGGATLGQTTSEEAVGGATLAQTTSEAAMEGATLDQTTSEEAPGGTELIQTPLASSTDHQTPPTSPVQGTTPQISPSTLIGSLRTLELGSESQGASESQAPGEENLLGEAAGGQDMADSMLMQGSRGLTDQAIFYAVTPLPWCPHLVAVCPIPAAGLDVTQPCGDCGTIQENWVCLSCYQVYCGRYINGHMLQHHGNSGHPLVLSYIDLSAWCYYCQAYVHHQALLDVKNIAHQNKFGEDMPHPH

[12] = test system: U-937; test: Induction of p21WAF1/CIP1 expression in human U937 cells at 5 uM after 24 hrs by Western blot; type: functional, cell-based
[13] = target: Histone deacetylase 1 (Homo sapiens, UniProt Q13547); test: Inhibition of human recombinant HDAC1 expressed in baculovirus
[14] = target: Histone deacetylase 4 (Homo sapiens, UniProt P56524); test: Inhibition of human recombinant his tagged HDAC4 expressed in baculovirus
Sequence of Histone deacetylase 4 (P56524 whole entry): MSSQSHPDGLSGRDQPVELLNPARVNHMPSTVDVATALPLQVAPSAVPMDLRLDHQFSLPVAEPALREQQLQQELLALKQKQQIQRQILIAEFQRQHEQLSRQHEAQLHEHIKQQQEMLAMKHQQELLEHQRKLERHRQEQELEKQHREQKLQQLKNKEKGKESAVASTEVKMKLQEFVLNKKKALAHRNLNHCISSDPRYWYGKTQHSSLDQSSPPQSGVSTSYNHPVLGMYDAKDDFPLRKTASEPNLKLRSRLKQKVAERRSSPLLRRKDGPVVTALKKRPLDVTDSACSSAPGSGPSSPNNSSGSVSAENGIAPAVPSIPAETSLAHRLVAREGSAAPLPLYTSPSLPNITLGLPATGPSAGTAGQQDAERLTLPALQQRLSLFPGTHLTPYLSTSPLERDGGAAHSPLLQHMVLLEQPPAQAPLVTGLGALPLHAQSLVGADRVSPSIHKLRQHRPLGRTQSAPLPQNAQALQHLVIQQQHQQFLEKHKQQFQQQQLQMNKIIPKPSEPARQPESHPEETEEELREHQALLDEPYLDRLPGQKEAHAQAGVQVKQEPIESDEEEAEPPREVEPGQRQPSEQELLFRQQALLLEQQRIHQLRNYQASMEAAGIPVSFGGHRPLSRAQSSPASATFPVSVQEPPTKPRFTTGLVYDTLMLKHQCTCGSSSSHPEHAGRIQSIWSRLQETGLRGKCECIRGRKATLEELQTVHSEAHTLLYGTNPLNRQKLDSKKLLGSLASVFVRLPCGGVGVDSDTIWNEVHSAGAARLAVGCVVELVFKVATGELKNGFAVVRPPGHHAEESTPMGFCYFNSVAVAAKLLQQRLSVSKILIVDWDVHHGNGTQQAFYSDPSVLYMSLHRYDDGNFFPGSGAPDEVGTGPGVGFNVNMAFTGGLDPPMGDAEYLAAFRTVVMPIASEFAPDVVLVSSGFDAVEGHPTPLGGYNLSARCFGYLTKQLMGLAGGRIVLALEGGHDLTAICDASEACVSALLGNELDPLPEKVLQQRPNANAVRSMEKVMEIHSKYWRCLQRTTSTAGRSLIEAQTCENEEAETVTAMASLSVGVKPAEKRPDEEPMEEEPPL

Sequence of Histone deacetylase 1 (Q13547 whole entry): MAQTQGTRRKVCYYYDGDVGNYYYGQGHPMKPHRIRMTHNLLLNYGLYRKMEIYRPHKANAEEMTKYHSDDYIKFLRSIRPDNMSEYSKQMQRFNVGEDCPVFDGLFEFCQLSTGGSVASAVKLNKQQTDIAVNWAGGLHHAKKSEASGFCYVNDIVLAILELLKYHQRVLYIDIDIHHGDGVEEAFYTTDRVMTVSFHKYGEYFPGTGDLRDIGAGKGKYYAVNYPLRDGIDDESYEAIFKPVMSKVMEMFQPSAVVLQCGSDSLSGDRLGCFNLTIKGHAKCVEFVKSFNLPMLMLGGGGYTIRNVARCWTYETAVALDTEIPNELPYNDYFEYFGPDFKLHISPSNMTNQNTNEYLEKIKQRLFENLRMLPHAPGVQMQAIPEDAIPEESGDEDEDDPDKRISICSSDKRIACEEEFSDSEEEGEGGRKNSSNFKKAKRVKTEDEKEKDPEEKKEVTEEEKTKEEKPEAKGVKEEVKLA

Structure (SMILES) | GI50 [1] | GI50 [2] | GI50 [3] | GI50 [4] | IC50 [5] | Activity [6] | Activity [7] | Activity [8] | Activity [9] | inhibition [10] | inhibition [11] | Activity [12] | IC50 [13] | IC50 [14]
O=C(CCCCCCC(=O)Nc1ccccc1)NO [VORINOSTAT] | > 200 µM | 63.5 µM | 2.69 µM | 8.17 µM | 0.053 µM | – | – | – | – | – | – | – | – | –
CCCCCCCCN(Cc1ccc(C(=O)NO)cc1)c1ncc(-c2ccc(C)cc2)s1 | 4.63 µM | 8.76 µM | 6.5 µM | 13.3 µM | 1.59 µM | – | – | – | – | – | – | – | – | –
CCN(Cc1ccc(C(=O)NO)cc1)c1ncc(-c2ccc(C)cc2)s1 | 2.7 µM | 1.12 µM | 6.87 µM | 10.3 µM | 0.054 µM | – | – | – | – | – | – | – | – | –
Cc1ccc(-c2cnc(N(Cc3ccccc3)Cc3ccc(C(=O)NO)cc3)s2)cc1 | 4.41 µM | 34 µM | 48.8 µM | 10.3 µM | 3.11 µM | – | – | – | – | – | – | – | – | –
CCCN(Cc1ccc(C(=O)NO)cc1)c1ncc(-c2ccc(C)cc2)s1 | 3.31 µM | 2.55 µM | 5.8 µM | 9.16 µM | 0.052 µM | – | – | – | – | – | – | – | – | –
CCCCN(Cc1ccc(C(=O)NO)cc1)c1ncc(-c2ccc(C)cc2)s1 | 4.78 µM | 4.3 µM | 8.78 µM | 6.41 µM | 1.35 µM | – | – | – | – | – | – | – | – | –
Cc1ccc(-c2cnc(N(Cc3ccc(C(=O)NO)cc3)CC(C)C)s2)cc1 | 20.4 µM | 7.42 µM | 5.9 µM | 9.34 µM | 0.494 µM | – | – | – | – | – | – | – | – | –
CCCCCN(Cc1ccc(C(=O)NO)cc1)c1ncc(-c2ccc(C)cc2)s1 | 9.14 µM | 7.02 µM | 23.3 µM | 5.06 µM | 4.33 µM | – | – | – | – | – | – | – | – | –
Cc1ccc(OCCCCN(Cc2ccc(C(=O)NO)cc2)c2ncc(-c3ccc(C)cc3)s2)cc1 | 8.63 µM | 11 µM | 0.58 µM | 1.22 µM | 1.67 µM | Active | Active | Active | – | – | – | – | – | –
Cc1ccc(-c2cnc(N(CCOc3ccccc3)Cc3ccc(C(=O)NO)cc3)s2)cc1 | 14 µM | 12 µM | 8.81 µM | 7.86 µM | 0.041 µM | – | Active | Active | Active | Active | inactive | Active | 2.3 µM | > 50 µM
CCCCCCN(Cc1ccc(C(=O)NO)cc1)c1ncc(-c2ccc(C)cc2)s1 | 3.71 µM | 7.42 µM | 4.85 µM | 5.27 µM | 2.79 µM | – | – | – | – | – | – | – | – | –
Cc1ccc(OCCCN(Cc2ccc(C(=O)NO)cc2)c2ncc(-c3ccc(C)cc3)s2)cc1 | 32.5 µM | 12.2 µM | 12.6 µM | 9.33 µM | 1.07 µM | – | – | – | Active | Active | Active | Active | – | –
Cc1ccc(-c2cnc(N(CCCOc3ccccc3)Cc3ccc(C(=O)NO)cc3)s2)cc1 | 2.53 µM | 23.4 µM | 4.14 µM | 17.5 µM | 0.195 µM | – | – | – | Active | Active | Active | Active | – | –
Cc1ccc(-c2cnc(N(CCCCOc3ccccc3)Cc3ccc(C(=O)NO)cc3)s2)cc1 | 14.2 µM | 16.6 µM | 0.68 µM | 10.3 µM | 0.057 µM | – | – | – | Active | Active | Active | – | – | –
Cc1ccc(-c2cnc(N(Cc3ccc(C(=O)NO)cc3)C(C)C)s2)cc1 | 3.83 µM | 2.18 µM | 7.8 µM | 1.15 µM | 0.168 µM | – | – | – | – | – | – | – | – | –
Cc1ccc(OCCN(Cc2ccc(C(=O)NO)cc2)c2ncc(-c3ccc(C)cc3)s2)cc1 | 11.2 µM | 11.5 µM | 17.3 µM | 5.57 µM | 0.101 µM | – | Active | Active | Active | Active | Active | Active | 1.05 µM | > 50 µM

— ChEMBL document CHEMBL1156110, “Novel N-hydroxybenzamide-based HDAC inhibitors with branched CAP group” (Bioorg Med Chem Lett, 2009)
